# Assay results pooled from the literature.
# Each line is one published result; the experiments were not run side by side.
# Cell line: A2780
# Effect on: cell growth or viability
SMILES,assay,conditions,endpoint,result
COc1ccc(C(=O)O[C@@H]2CN3Cc4c(cc5c(c4OC)OCO5)[C@@]24C=C[C@H](OC)C[C@@H]34)cc1,WST-1,,IC50,> 10000 nM
Cc1[nH]c2ccccc2c1CCNCc1ccc(/C=C/C(=O)NO)cc1,crystal violet,48 h,IC50,3.9 nM
C/C=C/C[C@H](C)[C@@H](OC)[C@@H](C)[C@H](O)C[C@H]1OC(=O)C=C[C@H]1CC,MTT,48 h,GI50,41 nM
COc1ccc(C(=O)O[C@@H]2CN3Cc4c(cc5c(c4OC)OCO5)[C@@]24C=C[C@H](OC)C[C@@H]34)cc1OC,WST-1,,IC50,6000 nM
CC[C@]1(O)C[C@H]2CN(CCc3c([nH]c4ccccc34)[C@@](C(=O)OC)(c3cc4c(cc3OC)N(C=O)[C@H]3[C@@](O)(C(=O)OC)[C@H](OC(C)=O)[C@]5(CC)C=CCN6CC[C@]43[C@@H]65)C2)C1,fluorescence,72 h,IC50,0.22 nM
C[C@H]1O[C@@H](n2cc(F)c(=O)[nH]c2=O)[C@H](O)[C@@H]1O,CCK-8,48 h,IC50,> 50000 nM
CC[C@@H]1C=CC(=O)O[C@@H]1C[C@@H](OC)[C@H](C)[C@H](OC)[C@@H](C)Cc1ccc(F)cc1,MTT,48 h,GI50,1930 nM
COc1cccc(C(=O)O[C@@H]2CN3Cc4c(cc5c(c4OC)OCO5)[C@@]24C=C[C@H](OC)C[C@@H]34)c1,WST-1,,IC50,> 10000 nM
Nc1ccn([C@@H]2O[C@H](CO)[C@@H](O)C2(F)F)c(=O)n1,CCK-8,72 h,IC50,4.7 nM
CCC[C@H](Nc1nc(-c2ccc(NC(=O)NCC)c(OC)c2)ncc1C)c1cccnc1,fluorescence,72 h,IC50,54.6 nM
